Experimental data reported in ChEMBL document CHEMBL1687816, “Effect of antacids on the pharmacokinetics of raltegravir in human immunodeficiency virus-seronegative volunteers” (Antimicrob Agents Chemother, 2010).

Assays:
[1] = Tmax in HIV-seronegative healthy volunteers at 400 mg, po administered as single dose by LC-MS/MS; type: ADME, organism-based; conditions: human, in vivo
Summary of the method: (§1)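 Single fasted 400 mg oral dose was given alone or with 30 ml antacid in a crossover design with a 5- to 12-day washout. Fasting continued for 4 h post-dose. Plasma was assayed by LC/MS/MS (LLOQ 5 ng/ml). Cmax, Tmax and 12-h concentration were read visually from the profiles.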

[2] = Tmax in HIV-seronegative healthy volunteers at 400 mg, po administered as single dose by LC-MS/MS in presence of albuminium, magnesium and simethicone-containg antacid; type: ADME, organism-based; conditions: human, in vivo; summary of the method: as §1
[3] = Drug level in HIV-seronegative healthy volunteers blood at 400 mg, po administered as single dose after 12 hrs by LC-MS/MS in presence of albuminium, magnesium and simethicone-containg antacid; type: ADME, organism-based; conditions: human, read-out: Drug uptake; summary of the method: as §1
[4] = Drug level in HIV-seronegative healthy volunteers blood at 400 mg, po administered as single dose after 12 hrs by LC-MS/MS; type: ADME, organism-based; conditions: human, read-out: Drug uptake; summary of the method: as §1
[5] = Cmax in HIV-seronegative healthy volunteers at 400 mg, po administered as single dose by LC-MS/MS in presence of albuminium, magnesium and simethicone-containg antacid; type: ADME, organism-based; set-up: dose 400 mg, route oral; conditions: human, in vivo; summary of the method: as §1
[6] = AUC (0 to infinity) in HIV-seronegative healthy volunteers at 400 mg, po administered as single dose by LC-MS/MS in presence of albuminium, magnesium and simethicone-containg antacid; type: ADME, organism-based; set-up: dose 400 mg, time infinity, route oral; conditions: human, plasma
Summary of the method: (§2)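 Randomized crossover in HIV-seronegative volunteers: after an 8-h overnight fast, a single observed oral 400 mg dose was given alone or with 30 ml aluminium/magnesium/simethicone antacid, with a 5- to 12-day washout between visits. Plasma was sampled at 0.5–48 h and assayed by LC/MS/MS (13C6 internal standard, linear 5–10,000 ng/ml). Noncompartmental AUC was computed by the linear-log trapezoidal rule and reported as a geometric mean.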

[7] = Cmax in HIV-seronegative healthy volunteers at 400 mg, po administered as single dose by LC-MS/MS; type: ADME, organism-based; set-up: dose 400 mg, route oral; conditions: human, in vivo; summary of the method: as §1
[8] = AUC (0 to infinity) in HIV-seronegative healthy volunteers at 400 mg, po administered as single dose by LC-MS/MS; type: ADME, organism-based; set-up: dose 400 mg, route oral, time infinity; conditions: human, plasma; summary of the method: as §2
[9] = AUC (0 to 12 hrs) in HIV-seronegative healthy volunteers at 400 mg, po administered as single dose by LC-MS/MS in presence of albuminium, magnesium and simethicone-containg antacid; type: ADME, organism-based; set-up: dose 400 mg, time < 12 hr, route oral; conditions: human, plasma; summary of the method: as §2
[10] = AUC (0 to 12 hrs) in HIV-seronegative healthy volunteers at 400 mg, po administered as single dose by LC-MS/MS; type: ADME, organism-based; set-up: dose 400 mg, time < 12 hr, route oral; conditions: human, plasma; summary of the method: as §2
[11] = system: Homo sapiens; experiment: Ratio of AUC (0 to 12 hrs) in HIV-seronegative healthy volunteers at 400 mg, po administered as single dose in presence of albuminium, magnesium and simethicone-containg antacid to AUC (0 to 12 hrs) in HIV-seronegative healthy volunteers at 400 mg, po administered as single dose; type: ADME, organism-based; conditions: in vivo
Summary of the method: (§3)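 Randomized crossover in HIV-seronegative volunteers: after an 8-h fast, a single oral 400 mg RAL dose was given with or without 30 ml antacid (2.7 g Mg hydroxide, 3 g Al hydroxide gel, 240 mg simethicone), with a 5–12 day washout. Plasma was sampled 0.5–48 h and assayed by LC/MS/MS (LLOQ 5 ng/ml). Noncompartmental analysis; log-transformed geometric mean ratios with 90% CI; paired t tests.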

[12] = system: Homo sapiens; experiment: Ratio of AUC (0 to infinity) in HIV-seronegative healthy volunteers at 400 mg, po administered as single dose in presence of albuminium, magnesium and simethicone-containg antacid to AUC (0 to 12 hrs) in HIV-seronegative healthy volunteers at 400 mg, po administered as single dose; type: ADME, organism-based; conditions: in vivo; summary of the method: as §3
[13] = system: Homo sapiens; experiment: (§4) Ratio of Cmax in HIV-seronegative healthy volunteers at 400 mg, po administered as single dose in presence of albuminium, magnesium and simethicone-containg antacid to Cmax in HIV-seronegative healthy volunteers at 400 mg, po administered as single dose; type: ADME, organism-based; conditions: in vivo; summary of the method: as §3
[14] = system: Blood; experiment: as §4, with “drug level” for “Cmax”, “volunteers blood” for “volunteers”, “mg after 12 hrs,” for “mg,”; type: ADME, organism-based; conditions: human, in vivo; summary of the method: as §3
[15] = system: Homo sapiens; experiment: Toxicity in HIV-seronegative healthy volunteers assessed as occurrence of mild headache at 400 mg, po administered as single dose; type: organism-based; conditions: in vivo
Summary of the method: (§5)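 Clinical adverse events were assessed during the two 12-h pharmacokinetic visits and at 24 and 48 h after a single oral 400 mg dose, given with or without 30 ml antacid. Events were graded with the 2004 Division of AIDS toxicity tables. Laboratory tests were run at screening and at 24 h post-dose.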

[16] = system: Homo sapiens; experiment: Toxicity in HIV-seronegative healthy volunteers assessed as occurrence of mild headache at 400 mg, po administered as single dose in presence of 30 ml albuminium, magnesium and simethicone-containg antacid; type: organism-based; conditions: in vivo; summary of the method: as §5
[17] = system: Homo sapiens; experiment: Ratio of AUC (0 to infinity) in HIV-infected patients at 400 mg, po treated after 2 hrs administration of 20 mg proton pump inhibitor omeprazole to AUC (0 to infinity) in HIV-infected patients at 400 mg, po; type: ADME, organism-based; conditions: in vivo
[18] = system: Homo sapiens; experiment: Ratio of Cmax in HIV-infected patients at 400 mg, po treated after 2 hrs administration of 20 mg proton pump inhibitor omeprazole to Cmax in HIV-infected patients at 400 mg, po; type: ADME, organism-based; conditions: in vivo
[19] = system: Homo sapiens; experiment: Ratio of drug level in HIV-infected patients at 400 mg, po treated after 2 hrs administration of 20 mg proton pump inhibitor omeprazole after 12 hrs to drug level in HIV-infected patients at 400 mg, po after 12 hrs; type: ADME, organism-based; conditions: in vivo
[20] = Terminal half life in human at 400 mg BID; type: ADME, organism-based; conditions: in vivo, read-out: beta t1/2 (converted)
[21] = Primary phase half life in human at 400 mg BID; type: ADME, organism-based; conditions: in vivo, read-out: alphat1/2 (converted)

Tmax [1]: 3 h | Tmax [2]: 1 h | concentration at 12 h [3]: 13 ng/mL | concentration at 12 h [4]: 37 ng/mL | Cmax [5]: 1440 ng/mL | AUC(0-inf) [6]: 3420 ng·h/mL | Cmax [7]: 945 ng/mL | AUC(0-inf) [8]: 3540 ng·h/mL | AUC(0-t) at 12 h [9]: 3300 ng·h/mL | AUC(0-t) at 12 h [10]: 3040 ng·h/mL | Ratio [11]: 1.08 | Ratio [12]: 0.96 | Ratio [13]: 1.53 | Ratio [14]: 0.33 | Ratio [17]: 3 | Ratio [18]: 4 | Ratio [19]: 1.5 | half-life [20]: 9 h | half-life [21]: 1 h
SMILES: Cc1nnc(C(=O)NC(C)(C)c2nc(C(=O)NCc3ccc(F)cc3)c(O)c(=O)n2C)o1 [RALTEGRAVIR]
Activity [15]: 25% | Activity [16]: 42%
